The source of these data is ChEMBL document CHEMBL4422640, “Design, synthesis and biological evaluation of tetrazole-containing RXRα ligands as anticancer agents” (Eur J Med Chem, 2019).

SMILES strings stand for the structures. The source made the active and inactive calls. The calls are words filed in the database; no cut-off is given here.

The target of assay [1] is T1, Retinoic acid receptor RXR-alpha (Homo sapiens) (UniProt P19793).
T1 sequence (whole entry): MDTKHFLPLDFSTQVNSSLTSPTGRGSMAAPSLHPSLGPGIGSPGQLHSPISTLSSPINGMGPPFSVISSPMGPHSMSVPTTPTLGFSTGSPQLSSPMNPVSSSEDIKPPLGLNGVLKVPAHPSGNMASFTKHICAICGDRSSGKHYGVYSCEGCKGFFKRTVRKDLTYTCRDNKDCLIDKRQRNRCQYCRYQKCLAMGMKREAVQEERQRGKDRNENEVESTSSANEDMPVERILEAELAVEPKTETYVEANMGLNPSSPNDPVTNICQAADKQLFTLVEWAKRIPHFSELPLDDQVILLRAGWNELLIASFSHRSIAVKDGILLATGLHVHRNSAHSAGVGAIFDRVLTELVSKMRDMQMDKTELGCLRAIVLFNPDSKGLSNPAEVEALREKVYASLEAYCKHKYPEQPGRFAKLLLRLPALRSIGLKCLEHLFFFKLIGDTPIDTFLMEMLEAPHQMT
The experiment in a line: Antagonist activity at Gal4-fused human RXRalpha LBD (unknown origin) assessed as inhibition of 9-cis-retinoic acid-induced transactivation at 1 to 50 uM after 18 hrs by cell-based dual luciferase reporter gene assay. A digest of the protocol:
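Cells transfected with Gal4 reporter plus Gal4-RXRα/LBD plasmids for 24 h, then treated with compounds at 1, 10 and 50 µM in the presence of 9-cis-RA for 18 h. Firefly luciferase read from lysates, normalized to Renilla. A compound counted as antagonist when inhibition was dose-dependent.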

The test system of another assay is MDA-MB-231. The experiment in a line: Growth inhibition of human MDA-MB-231 cells after 48 hrs by MTT assay. It counts as functional, cell-based. The note with it: MDA-MB-231, 48 h. A digest of the protocol: (§1)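 MDA-MB-231 grown in DMEM, MCF-7 in MEM, each with 10% FBS, 37 °C, 5% CO2. Confluent cells exposed to compound, 0.195–100 μM, for 48 h. Then 2 mg/mL MTT for 4 h at 37 °C, formazan dissolved in DMSO, absorbance read at 490 nm. IC50 values are the mean of three independent experiments.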

The subject of assay [2] is MCF7. Put plainly: Growth inhibition of human MCF7 cells after 48 hrs by MTT assay. The class given is functional, cell-based. As to conditions: MCF7, 48 h. A digest of the protocol: as §1
The target of assay [3] is T2, Retinoic acid receptor RXR-alpha (Homo sapiens, UniProt P19793).
T2 sequence (P19793 whole entry): T1 sequence (whole entry)
Put plainly: Inhibition of 9-cis-retinoic acid competition binding to RXRalpha LBD (unknown origin) by fluorescence quenching method.

In assay [4] the target is T1, Retinoic acid receptor RXR-alpha (Homo sapiens). Put plainly: Inhibition of RXRalpha in human HeLa cells assessed as increase in PARP cleavage after 8 hrs by Immunoblotting analysis. The class given is cell-based. A digest of the protocol:
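HeLa cells in medium with 0% FBS treated with compounds, with or without TNF-α (20 ng/mL), for 8 h. PARP cleavage detected by immunoblot: 10% SDS-PAGE, nitrocellulose, 5% milk/TBST block, ECL detection. For the RXRα-dependence check, cells first got control or RXRα siRNA for 48 h, then compounds at 20 µM for 8 h.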

The target is the same in assay [5]. The experiment in a line: Inhibition of RXRalpha in human MCF7 cells assessed as increase in PARP cleavage after 12 hrs by Immunoblotting analysis. It counts as cell-based. A digest of the protocol:
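MCF-7 cells in medium with 0% FBS treated with compounds, with or without TNF-α (20 ng/mL), for 12 h. PARP cleavage read by immunoblot (10% SDS-PAGE, ECL). For the RXRα-dependence check, cells got control or RXRα siRNA for 48 h, then compounds at 30 µM for 12 h.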

For assay [6] the target is unchanged. Put plainly: Inhibition of RXRalpha in human HeLa cells assessed as increase in PARP cleavage at 15 uM after 8 hrs in presence of TNFalpha by Immunoblotting analysis. The class given is cell-based. A digest of the protocol: (§2)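 Cells kept in medium with 0% FBS and treated with compound together with TNF-α (20 ng/mL). Exposure was 8 h for HeLa and 12 h for MCF-7. PARP cleavage read by immunoblot: 10% SDS-PAGE, nitrocellulose, blocking in 5% milk/TBST, HRP secondary antibody, ECL.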

The target is the same in assay [7]. Put plainly: Inhibition of RXRalpha in human MCF7 cells assessed as increase in PARP cleavage at 30 uM after 12 hrs in presence of TNFalpha by Immunoblotting analysis. The class given is cell-based. A digest of the protocol:
as §2

The test system of a further assay is HeLa. Put plainly: Induction of apoptosis in human HeLa cells assessed as increase in PARP cleavage at 20 uM after 8 hrs in presence of RXRalpha siRNA by Immunoblotting analysis. It counts as functional, cell-based. A digest of the protocol:
(§3)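 Cells transfected (Lipofectamine 2000) with control or RXRα siRNA for 48 h. HeLa (MEM, 10% FBS) then given compound at 20 μM for 8 h; MCF-7 (MEM, 10% FBS) given 30 μM for 12 h. Lysates run on 10% SDS-PAGE, transferred to nitrocellulose, probed for PARP cleavage and detected by ECL.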

For assay [8], the system named is MCF7. Put plainly: Induction of apoptosis in human MCF7 cells assessed as increase in PARP cleavage at 30 uM after 12 hrs in presence of siRNA by Immunoblotting analysis. It counts as functional, cell-based. A digest of the protocol: as §3

`CC1=C(Cc2nnn[nH]2)c2ccccc2/C1=C\c1ccc(C(F)(F)F)cc1`: in assay [1], the result was Active.
Turning to `CC1=C(Cc2noc(=O)[nH]2)c2ccccc2/C1=C\c1ccc(C(C)C)cc1`, the IC50 in the assay on MDA-MB-231 was found to be 9.04 µM; in the assay with MCF7 [2] it was 23.8 µM.
For `COc1ccc(/C=C2\C=C(Cc3nnn[nH]3)c3ccccc32)cc1`, in assay [1], the outcome was Active.
`CC1=C(Cc2nnn[nH]2)c2ccccc2/C1=C\c1cccs1`: the results for the half-maximal inhibitory concentration (IC50) with MDA-MB-231 and with MCF7 [2] were 53.3 µM and 124 µM, respectively.
Regarding `CC1=C(Cc2nnn[nH]2)c2ccccc2/C1=C\c1ccc(OC(F)(F)F)cc1`, the result in assay [1] was Active.
Take `CC1=C(CCc2nnn[nH]2)c2ccccc2/C1=C\c1cccc(C(F)(F)F)c1`: the concentration for half-maximal inhibition (IC50) in the assay with MDA-MB-231 came to 15.6 µM; in the assay with MCF7 [2], 28.8 µM.
Molecule `CC1=C(CC(=O)O)c2cc(F)ccc2/C1=C\c1ccc(C(C)C)cc1` displayed a Kd in assay [3] of 2.38 µM.
Consider `CC1=C(CCc2nnn[nH]2)c2ccccc2/C1=C\c1cccc2ccccc12`, for which the outcome in assay [1] was Active. For the same molecule, the inhibition result in assay [4] and in assay [5] was “Dose-dependent effect” throughout.
Turning to `CC1=C(CCc2nnn[nH]2)c2ccccc2/C1=C\c1ccc(Cl)cc1`, the IC50 in the assay on MDA-MB-231 was 15.2 µM; in the assay on MCF7 [2], 56.3 µM.
For `CC1=C(CCc2nnn[nH]2)c2ccccc2/C1=C\c1ccc(C(C)(C)C)cc1` the same measures were 12.5 µM and 31.1 µM.
Taken in the same sequence, the figures for `CC1=C(CCc2nnn[nH]2)c2ccccc2/C1=C\c1cccc(Cl)c1` were 24.7 µM and 45.6 µM.
On to `CC1=C(CCc2nnn[nH]2)c2ccccc2/C1=C\c1ccc(OC(F)(F)F)cc1`, for which the half-maximal inhibitory concentration (IC50) in the assay with MDA-MB-231 worked out at 8.9 µM; with MCF7 [2], 17.3 µM. Further, the Kd in [3] was 1.59 µM. In addition, the inhibition result in [4] and in assay [5] was “Dose-dependent effect” throughout. The inhibition result in assay [6] and in assay [7] was “Active” in each case. Moreover, the result in the assay on HeLa and in the assay on MCF7 [8] was inactive.
Regarding `CC(C)c1ccc(/C=C2/C=C(CC(=O)NO)c3cc(F)ccc32)cc1`, the half-maximal inhibitory concentration (IC50) in the assay with MDA-MB-231 is 5 µM; in the assay on MCF7 [2], 20.8 µM. Moreover, binding in assay [3] was characterised by a dissociation constant (Kd) of 1.13 µM. Besides, the inhibition entry in assay [6] and in [7] was “Active” throughout. Also, the result in the assay with HeLa and in the assay on MCF7 [8] was inactive.
Consider `CSc1ccc(/C=C2/C(C)=C(Cc3nnn[nH]3)c3ccccc32)cc1`, for which the result in assay [1] was Active.
Regarding `CC1=C(Cc2nnn[nH]2)c2ccccc2/C1=C\c1ccc(C(C)(C)C)cc1`, the IC50 came out at 14.3 µM in the assay with MDA-MB-231 and 38.4 µM in the assay on MCF7 [2].
For `CC1=C(CCc2nnn[nH]2)c2ccccc2/C1=C\c1ccc(C(F)(F)F)cc1` the same measures were 22.1 µM and 39.4 µM.
For `CC1=C(Cc2nnn[nH]2)c2ccccc2/C1=C\c1ccccc1C(F)(F)F` the same measures were 40.8 µM and 62.3 µM.
With `CSc1ccc(/C=C2/C(C)=C(CCc3nnn[nH]3)c3ccccc32)cc1`, the outcome in [1] was Active.
Turning to `CC1=C(CCc2nnn[nH]2)c2ccccc2/C1=C\c1ccccc1C(F)(F)F`, the result in assay [1] was Active.
Take `CC1=C(Cc2nnn[nH]2)c2ccccc2/C1=C\c1ccc(C(C)C)cc1`: the figures for the IC50 with MDA-MB-231 and in the assay with MCF7 [2] were 8.48 µM and 27.6 µM, respectively.
In the case of `CC1=C(CCc2nnn[nH]2)c2ccccc2/C1=C\c1ccccc1Cl`, in assay [1], the outcome was Active.
Take `COc1ccc(/C=C2/C(C)=C(Cc3nnn[nH]3)c3ccccc32)cc1`: the IC50 with MDA-MB-231 was 25.7 µM; in the assay with MCF7 [2], 104 µM.
For `CC(C)c1ccc(/C=C2\C=C(CCc3nnn[nH]3)c3ccccc32)cc1` the same measures were 15.6 µM and 41.8 µM.
`COc1ccc(/C=C2/C(C)=C(CCc3nnn[nH]3)c3ccccc32)cc1`: the outcome in [1] was Active.
On the same count and under the same terms, as for `CC1=C(Cc2nnn[nH]2)c2ccccc2/C1=C\c1cccc(C(F)(F)F)c1`, the entry is “Active”.
For the molecule `CC1=C(CCc2nnn[nH]2)c2ccccc2/C1=C\c1ccc(C(C)C)cc1`, the half-maximal inhibitory concentration (IC50) with MDA-MB-231 came to 12.3 µM; in the assay with MCF7 [2], 27 µM.
In the case of `CC(C)c1ccc(/C=C2\C=C(Cc3nnn[nH]3)c3ccccc32)cc1`, the outcome in assay [1] was Active.
